Measurements: ChEMBL document CHEMBL1156597, “Structure-activity relationship of kahalalide F synthetic analogues” (J Med Chem, 2008)

How the values were obtained:
K562 = assay: Cytotoxicity against human K562 cells after 48 hrs by SRB assay; format: functional; conditions: K562, 48 h; for CC50: read-out: LC50 (the source's name)
How it was run: (§1)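 Cells grown in RPMI 1640 with 10% FBS and penicillin/streptomycin at 37 °C and 5% CO₂, trypsinized, then seeded at 5 × 10³/well. After 18 h drug-free attachment, samples in DMSO/EtOH/PBS (0.5:0.5:99) were added for 48 h continuous exposure. Cells were fixed with cold TCA (1 h, 4 °C) and stained with SRB (10 min). Tris-solubilized stain read at 490 nm. Triplicate wells, mean ± SD; GI₅₀ derived.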

LNCaP = assay: Cytotoxicity against human LNcaP cells after 48 hrs by SRB assay; format: functional; conditions: for CC50: read-out: LC50 (the source's name); how it was run: as §1
A549 = assay: Cytotoxicity against human A549 cells after 48 hrs by SRB assay; format: functional, cell-based; conditions: Homo sapiens, A549, 48 h; how it was run: as §1
SK-BR-3 = assay: Cytotoxicity against human SKBR3 cells after 48 hrs by SRB assay; format: functional; conditions: SK-BR-3, 48 h; for CC50: read-out: LC50 (the source's name); how it was run: as §1
PANC-1 = assay: Cytotoxicity against human PANC1 cells after 48 hrs by SRB assay; format: functional; conditions: PANC-1, 48 h; for CC50: read-out: LC50 (the source's name); how it was run: as §1
HT-29 = assay: Cytotoxicity against human HT29 cells after 48 hrs by SRB assay; format: functional, cell-based; conditions: Homo sapiens, HT-29, 48 h; for CC50: read-out: LC50 (the source's name); how it was run: as §1
LoVo [1] = assay: Cytotoxicity against human LoVo cells after 48 hrs by SRB assay; format: functional; conditions: for CC50: read-out: LC50 (the source's name)
[2] = Cytotoxicity against human IGROV-ET cells after 48 hrs by SRB assay; format: functional; conditions: for CC50: read-out: LC50 (the source's name); how it was run: as §1
[3] = Cytotoxicity against human HeLa-APL cells after 48 hrs by SRB assay; format: functional; how it was run: as §1
SK-MEL-28 = assay: Cytotoxicity against human SK-MEL-28 cells after 48 hrs by SRB assay; format: functional, cell-based; conditions: Homo sapiens, SK-MEL-28, 48 h; for CC50: read-out: LC50 (the source's name); how it was run: as §1
LoVo [4] = assay: Cytotoxicity against human doxorubicin resistant LoVo cells after 48 hrs by SRB assay; format: functional; conditions: for CC50: read-out: LC50 (the source's name); how it was run: as §1
DU-145 = assay: Cytotoxicity against human DU145 cells after 48 hrs by SRB assay; format: functional, cell-based; conditions: Homo sapiens, DU-145, 48 h; for CC50: read-out: LC50 (the source's name); how it was run: as §1
HeLa = assay: Cytotoxicity against human HeLa cells after 48 hrs by SRB assay; format: functional; conditions: for CC50: read-out: LC50 (the source's name); how it was run: as §1
[5] = Cytotoxicity against human IGROV cells after 48 hrs by SRB assay; format: functional; conditions: for CC50: read-out: LC50 (the source's name); how it was run: as §1

Work on `C/C=C1\NC(=O)[C@H](Cc2ccccc2Cl)NC(=O)[C@@H](C(C)C)NC(=O)[C@@H]([C@H](C)CC)NC(=O)[C@H](NC(=O)[C@H](NC(=O)[C@H](CCCN)NC(=O)[C@H]2CCCN2C(=O)[C@H](NC(=O)[C@@H](NC(=O)[C@@H](NC(=O)[C@H](NC(=O)CCCC(C)C)C(C)C)[C@@H](C)O)C(C)C)C(C)C)[C@H](C)CC)[C@H](C)OC(=O)[C@H](C(C)C)NC1=O` yielded a GI50 (K562) of 1850 nM, a TGI (K562) of 1850 nM and a CC50 (K562) of 1850 nM. It also gave a GI50 (LNCaP) of 92.8 nM, a TGI (LNCaP) of 359 nM and a CC50 (LNCaP) of 832 nM. For the same compound, the GI50 (A549) was 659 nM, the LC50 (A549) was 1040 nM and the GI50 (A549; read-out: GI50) was 418 nM. The GI50 (SK-BR-3) was 56.8 nM, the GI50 (SK-BR-3; read-out: GI50) was 54.9 nM and the CC50 (SK-BR-3) was 111 nM. For the same compound, the GI50 (PANC-1) was 1510 nM, the TGI (PANC-1) was 1700 nM and the CC50 (PANC-1) was 1700 nM. For the same compound, the GI50 (HT-29) was 89 nM, the TGI (HT-29) was 113 nM and the CC50 (HT-29) was 144 nM. For the same compound, the GI50 (LoVo [1]) was 43.4 nM, the TGI (LoVo [1]) was 63.5 nM and the CC50 (LoVo [1]) was 111 nM. For the same compound, the GI50 [2] was 142 nM, the GI50 ([2]; read-out: GI50) was 97.3 nM and the CC50 [2] was 196 nM. The GI50 [3] was 312 nM, the LC50 (concentration giving 50% net cell kill) [3] was 931 nM and the TGI [3] was 533 nM. For the same compound, the GI50 (SK-MEL-28) was 638 nM, the GI50 (SK-MEL-28; read-out: GI50) was 386 nM and the CC50 (SK-MEL-28) was 1050 nM. It also gave a GI50 (LoVo [4]) of 44.3 nM, a TGI (LoVo [4]) of 46.9 nM and a CC50 (LoVo [4]) of 85.1 nM. It also gave a GI50 (DU-145) of 391 nM, a GI50 (DU-145; read-out: GI50) of 180 nM and a CC50 (DU-145) of 670 nM. The GI50 (HeLa) was 274 nM, the TGI (HeLa) was 506 nM and the CC50 (HeLa) was 889 nM. The GI50 [5] was 118 nM, the GI50 ([5]; read-out: GI50) was 72.3 nM and the CC50 [5] was 204 nM.

For `C/C=C1\NC(=O)[C@H](Cc2ccccc2)NC(=O)[C@@H](C(C)C)NC(=O)[C@@H]([C@H](C)CC)NC(=O)[C@H](NC(=O)[C@H](NC(=O)[C@H](CCCN)NC(=O)[C@H]2CCCN2C(=O)[C@H](NC(=O)[C@@H](NC(=O)CNC(=O)[C@H](NC(=O)CCCC(C)C)C(C)C)C(C)C)C(C)C)[C@H](C)CC)[C@H](C)OC(=O)[C@H](C(C)C)NC1=O`, the GI50 (K562) was 129 nM, the TGI (K562) was 208 nM and the CC50 (K562) was 744 nM. The GI50 (LNCaP) was 233 nM, the TGI (LNCaP) was 988 nM and the CC50 (LNCaP) was 988 nM. For the same compound, the GI50 (A549) was 622 nM, the GI50 (A549; read-out: GI50) was 524 nM and the TGI (SK-BR-3) was 819 nM. It also gave a GI50 (SK-BR-3; read-out: GI50) of 629 nM, a CC50 (SK-BR-3) of 512 nM and a GI50 (PANC-1) of 515 nM. The TGI (PANC-1) was 1070 nM, the CC50 (PANC-1) was 1990 nM and the GI50 (HT-29) was 893 nM. It also gave a TGI (HT-29) of 1850 nM, a CC50 (HT-29) of 796 nM and a GI50 (LoVo [1]) of 597 nM. It also gave a TGI (LoVo [1]) of 1130 nM, a CC50 (LoVo [1]) of 828 nM and a GI50 [2] of 232 nM. It also gave a GI50 ([2]; read-out: GI50) of 197 nM, a CC50 [2] of 566 nM and a GI50 [3] of 230 nM. It also gave an LC50 (concentration giving 50% net cell kill) [3] of 684 nM, a TGI [3] of 421 nM and a GI50 (SK-MEL-28) of 283 nM. For the same compound, the GI50 (SK-MEL-28; read-out: GI50) was 205 nM, the CC50 (SK-MEL-28) was 717 nM and the GI50 (LoVo [4]) was 2390 nM. The TGI (LoVo [4]) was 3040 nM, the CC50 (LoVo [4]) was 3850 nM and the GI50 (DU-145) was 994 nM. The GI50 (DU-145; read-out: GI50) was 572 nM, the CC50 (DU-145) was 1360 nM and the GI50 (HeLa) was 250 nM. For the same compound, the TGI (HeLa) was 471 nM, the CC50 (HeLa) was 755 nM and the GI50 [5] was 83.7 nM. It also gave a GI50 ([5]; read-out: GI50) of 80.7 nM and a CC50 [5] of 139 nM.

Compound `C/C=C1\NC(=O)[C@H](Cc2ccccc2)NC(=O)[C@@H](C(C)C)NC(=O)[C@@H]([C@H](C)CC)NC(=O)[C@H](NC(=O)[C@H](NC(=O)[C@H](CCCN)NC(=O)[C@H]2CCCN2C(=O)[C@H](NC(=O)[C@@H](NC(=O)[C@@H](NC(=O)[C@H](NC(=O)CCCC(C)C)C(C)C)[C@@H](C)O)[C@@H](C)O)C(C)C)[C@H](C)CC)[C@H](C)OC(=O)[C@H](C(C)C)NC1=O` has a CC50 (K562) of 1930 nM, a CC50 (LNCaP) of 1400 nM and an LC50 (A549) of 1820 nM. For the same compound, the TGI (SK-BR-3) was 2430 nM, the GI50 (SK-BR-3; read-out: GI50) was 2070 nM and the CC50 (SK-BR-3) was 1060 nM. For the same compound, the GI50 (PANC-1) was 5510 nM, the TGI (PANC-1) was 4560 nM and the CC50 (PANC-1) was 2320 nM. For the same compound, the GI50 (HT-29) was 11000 nM, the TGI (HT-29) was 8870 nM and the CC50 (HT-29) was 2370 nM. For the same compound, the GI50 (LoVo [1]) was 2970 nM, the TGI (LoVo [1]) was 3350 nM and the CC50 (LoVo [1]) was 3770 nM. For the same compound, the TGI [2] was 1750 nM, the GI50 ([2]; read-out: GI50) was 1910 nM and the CC50 [2] was 644 nM. It also gave an LC50 (concentration giving 50% net cell kill) [3] of 1450 nM, a CC50 (SK-MEL-28) of 1860 nM and a GI50 (LoVo [4]) of 2990 nM. It also gave a TGI (LoVo [4]) of 2900 nM, a CC50 (LoVo [4]) of 2820 nM and a CC50 (DU-145) of 1690 nM. The CC50 (HeLa) was 1380 nM and the CC50 [5] was 859 nM.
